# According to ChEMBL document CHEMBL1153772 (J Nat Prod, 2009):
# The source made the active and inactive calls. The calls are words filed in the database; no cut-off is given here.
# Experiments:
# [1] = system: MIA PaCa-2; assay: Cytotoxicity against human MIAPaCa2 cells; assay type: functional, cell-based
# Summary of the method: (§1)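 IC50 value derived from at least three separate assay runs per sample.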
# [2] = system: MDA-MB-231; assay: Cytotoxicity against human MDA-MB-231 cells assessed cell growth; assay type: functional
# [3] = system: HL-60(TB); assay: Cytotoxicity against human HL-60(TB) cells assessed cell growth; assay type: functional; summary of the method: as §1
# [4] = organism: Homo sapiens; assay: Stability in human plasma in presence of PBS at 40 uM after 3 hrs
# [5] = organism: Homo sapiens; assay: Unbound fraction in human plasma at 10 uM
# [6] = system: SF-539; assay: Cytotoxicity against human SF539 cells assessed cell growth; assay type: functional
# [7] = organism: Homo sapiens; assay: Protein binding in human plasma at 1 uM; conditions: read-out: PPB (converted)
# [8] = Unbound fraction in mouse plasma at 10 uM; assay type: ADME, cell-free
# [9] = system: Nucleic Acid; assay: Displacement of ethidium bromide from DNA; assay type: nucleic-acid assay
# [10] = system: HT-29; assay: Cytotoxicity against human HT-29 cells assessed cell growth; assay type: functional
# [11] = Metabolic satbility in mouse liver microsomes assessed as compound remaining at 1 uM after 60 min in the absence of NADPH; assay type: ADME, Microsome; conditions: read-out: Stability
# [12] = system: SK-MEL-28; assay: Cytotoxicity against human SK-MEL-28 cells assessed cell growth; assay type: functional
# [13] = system: HOP-92; assay: Cytotoxicity against human HOP92 cells assessed cell growth; assay type: functional
# [14] = Stability in PBS and inorganic phosphate at 40 uM after 3 hrs; assay type: physicochemical; conditions: read-out: Stability
# [15] = Metabolic stability in mouse liver microsomes assessed as compound metabolized at 1 uM in the presence of NADPH; assay type: ADME, Microsome; conditions: read-out: Activity
# [16] = system: T47D; assay: Cytotoxicity against human T47D cells assessed cell growth; assay type: functional
# [17] = system: OVCAR-4; assay: Cytotoxicity against human OVCAR4 cells assessed cell growth; assay type: functional
# [18] = system: 786-0; assay: Cytotoxicity against human 786-0 cells assessed cell growth; assay type: functional
# [19] = system: Staphylococcus aureus; assay: […] activity against methicillin resistant Staphylococcus aureus 700787 after 24 hrs by broth dilution assay; assay type: functional; conditions: Staphylococcus aureus, 700787, 24 h
# Summary of the method: (§2)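 Broth microdilution in microtiter format at a seeding density of 10^3/mL. C. albicans was grown in Sabouraud dextrose broth; S. aureus and P. aeruginosa in cation-supplemented Mueller-Hinton broth. Incubated at 37°C, with growth scored after 24 h. MIC taken as the lowest concentration giving complete growth inhibition.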
# [20] = Unbound fraction in mouse plasma at 1 uM; assay type: ADME, cell-free
# [21] = system: BT-549; assay: Cytotoxicity against human BT549 cells assessed cell growth; assay type: functional
# [22] = system: NCI-H23; assay: Cytotoxicity against human NCI-H23 cells assessed cell growth; assay type: functional
# [23] = system: SN12C; assay: Cytotoxicity against human SN12C cells assessed cell growth; assay type: functional
# [24] = system: CCRF-CEM; assay: Cytotoxicity against human CCRF-CEM cells assessed cell growth; assay type: functional
# [25] = system: SF-268; assay: Cytotoxicity against human SF268 cells assessed cell growth; assay type: functional
# [26] = system: SK-MEL-5; assay: Cytotoxicity against human SK-MEL-5 cells assessed cell growth; assay type: functional
# [27] = system: NCI-H226; assay: Cytotoxicity against human NCI-H226 cells assessed cell growth; assay type: functional
# [28] = system: SW-620; assay: Cytotoxicity against human SW620 cells assessed cell growth; assay type: functional
# [29] = system: HCT-116; assay: Cytotoxicity against human HCT116 cells assessed cell growth; assay type: functional
# [30] = system: NCI-H460; assay: Cytotoxicity against human NCI-H460 cells assessed cell growth; assay type: functional
# [31] = Cytotoxicity against human Hs 578T cells assessed cell growth; assay type: functional
# [32] = system: HOP-62; assay: Cytotoxicity against human HOP62 cells assessed cell growth; assay type: functional
# [33] = system: LOX IMVI; assay: Cytotoxicity against human LOXIMVI cells assessed cell growth; assay type: functional
# [34] = system: TK-10; assay: Cytotoxicity against human TK10 cells assessed cell growth; assay type: functional
# [35] = system: UACC-62; assay: Cytotoxicity against human UACC62 cells assessed cell growth; assay type: functional
# [36] = system: PANC-1; assay: Cell cycle arrest in human PANC1 cells assessed as accumulation of cells at G1 phase at <=46.5 after 24 hrs by propidium iodide staining method; assay type: functional, cell-based
# Summary of the method: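 PANC-1 cells in RPMI 1640 with 10% FBS, HEPES, antibiotics, glutamine, pyruvate and glucose, at 37°C in 5% CO2, exposed to varying compound concentrations for 24 h alongside methanol vehicle and paclitaxel positive controls. Cells then ethanol-fixed and stained with 0.02 mg/mL propidium iodide plus 0.1 mg/mL RNase A. Flow cytometry collected 10,000 events per sample, and DNA histograms were modelled for phase distribution.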
# [37] = system: NCI/ADR-RES; assay: Cytotoxicity against human NCI/ADR-RES cells assessed cell growth; assay type: functional
# [38] = system: Candida albicans; assay: Antifungal activity against Candida albicans 44506 after 24 hrs by broth dilution assay; assay type: functional; conditions: Candida albicans, 44506, 24 h; summary of the method: as §2
# [39] = system: SNB-75; assay: Cytotoxicity against human SNB75 cells assessed cell growth; assay type: functional
# [40] = system: MCF7; assay: Cytotoxicity against human MCF7 cells assessed cell growth; assay type: functional
# [41] = Metabolic satbility in human liver microsomes assessed as compound remaining at 1 uM after 60 min in the absence of NADPH; assay type: ADME, Microsome; conditions: read-out: Stability
# [42] = system: COLO 205; assay: Cytotoxicity against human COLO205 cells assessed cell growth; assay type: functional
# [43] = system: NCI-H322M; assay: Cytotoxicity against human NCI-H322M cells assessed cell growth; assay type: functional
# [44] = Stability in mouse plasma assessed as compound remaining at 40 uM after 3 hrs in presence of PBS and inorganic phosphate buffer; assay type: ADME, cell-free; conditions: read-out: Activity
# [45] = organism: Homo sapiens; assay: Stability in human plasma assessed as compound remaining at 40 uM after 3 hrs in presence of PBS and inorganic phosphate buffer
compound,measurement,setting,value
CC(=O)N(C)CCc1cc(Br)c(OCCCNc2ncn(C)c3ncnc2-3)c(Br)c1 [APHROCALLISTIN],IC50,[1],26.6 µM
same,Activity,[2],74.94%
same,Activity,[3],39.94%
same,"remaining at 3 h, 40 µM",[4],103%
same,fraction unbound at 10 µM,[5],0.103
same,Activity,[6],80.09%
same,fraction unbound at 1 µM,[7],0.044
same,fraction unbound at 10 µM,[8],0.309
same,Activity,[9],inactive
same,Activity,[10],88.11%
same,"remaining at 1 h, 1 µM",[11],103%
same,Activity,[12],84.58%
same,Activity,[13],75.25%
same,"remaining at 3 h, 40 µM",[14],76.5%
same,metabolised at 1 µM,[15],98.6%
same,Activity,[16],26.91%
same,Activity,[17],33.32%
same,Activity,[18],70.65%
same,MIC,[19],250 µg/mL
same,fraction unbound at 1 µM,[20],0.15
same,Activity,[21],56.49%
same,Activity,[22],42.18%
same,Activity,[23],92.68%
same,Activity,[24],80.24%
same,Activity,[25],97.87%
same,Activity,[26],20%
same,Activity,[27],44.72%
same,Activity,[28],89.87%
same,Activity,[29],28.57%
same,Activity,[30],60.08%
same,Activity,[31],52.48%
same,Activity,[32],71.38%
same,Activity,[33],55.23%
same,Activity,[34],89.47%
same,Activity,[35],79.32%
same,Activity,[36],Active
same,Activity,[37],72.89%
same,MIC,[38],250 µg/mL
same,Activity,[39],81.17%
same,Activity,[40],39.83%
same,"remaining at 1 h, 1 µM",[41],118%
same,Activity,[42],104.32%
same,Activity,[43],76.48%
same,"remaining at 3 h, 40 µM",[44],79.6%
same,"remaining at 3 h, 40 µM",[45],76.6%
